The values that follow come from ChEMBL document CHEMBL1135917, “Human somatostatin receptor specificity of backbone-cyclic analogues containing novel sulfur building units” (J Med Chem, 2002).

*1 amine or outer side, *2 acyl side, *3 side chain or, on linkers, in order; H or OH if unused. Where a SMILES comes first, the peptide text is derived from it. Bridges are numbered along the chain shown (N, C = ends). [ ]: non-standard residue; d: D form. N(2-mercaptoethyl)Gly = O=C(CN(CCS[*:3])[*:1])[*:2]

The target in series [1] is Somatostatin receptor type 5 (Homo sapiens, UniProt P35346). Kind of series: Binding affinity of human Somatostatin receptor type 5 (hsst5) by the displacement of [125I]- Tyr11 somatostatin-14 in CHO-K1 cells. Format: cell-based. In short, it runs like this:
(§1)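 Membranes from CHO-K1 cells stably expressing each cloned human receptor, prepared in 50 mM Tris-HCl pH 7.8 with EGTA, MgCl2 and protease inhibitors. Membranes (0.2 or 0.4 mg/mL protein, receptor-dependent) incubated with 125I-Tyr11 somatostatin-14 for 45 min at room temperature. Nonspecific binding taken with […] somatostatin. Bound ligand separated by GF/C filtration and counted. Triplicate wells, at least two experiments. IC50 taken from inhibition curves, mean ± SEM.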
On the technique in general: Loss of bound radioactivity is the signal in a displacement assay; it reports binding, not function.

For series [2], the target named is Somatostatin receptor type 2 (Homo sapiens, UniProt P30874). Kind of series: Binding affinity of human Somatostatin receptor type 2 (hsst2) by the displacement of [125I]- Tyr11 somatostatin-14 in CHO-K1 cells. The format is cell-based. In short, it runs like this: as §1
Chain of Somatostatin receptor type 2 (P30874 whole entry): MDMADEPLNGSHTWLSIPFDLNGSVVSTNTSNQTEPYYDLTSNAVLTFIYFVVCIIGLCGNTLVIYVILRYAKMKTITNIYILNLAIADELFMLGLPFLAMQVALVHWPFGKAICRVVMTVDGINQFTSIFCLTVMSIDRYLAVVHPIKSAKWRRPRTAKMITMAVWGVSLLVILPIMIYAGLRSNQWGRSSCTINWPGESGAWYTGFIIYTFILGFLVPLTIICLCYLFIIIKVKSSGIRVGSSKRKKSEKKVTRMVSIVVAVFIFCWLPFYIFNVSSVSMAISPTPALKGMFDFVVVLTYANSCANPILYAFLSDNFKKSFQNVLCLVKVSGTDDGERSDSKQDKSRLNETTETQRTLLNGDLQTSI
The target in series [3] is Somatostatin receptor type 4 (Homo sapiens, UniProt P31391). Put plainly: Binding affinity of human Somatostatin receptor type 4 (hsst4) by the displacement of [125I]- Tyr11 somatostatin-14 in CHO-K1 cells. The format is cell-based. In short, it runs like this:
as §1

Series [4] concerns the target Somatostatin receptor type 3 (Homo sapiens, UniProt P32745). Put plainly: Binding affinity of human Somatostatin receptor type 3 (hsst3) by the displacement of [125I]- Tyr11 somatostatin-14 in CHO-K1 cells. The format is cell-based. In short, it runs like this:
as §1

In series [5] the target is Somatostatin receptor type 1 (Homo sapiens, UniProt P30872). Put plainly: Binding affinity of human Somatostatin receptor type 1 (hsst1) by the displacement of [125I]- Tyr11 somatostatin-14 in CHO-K1 cells. Format: cell-based. A digest of the protocol:
as §1

A short description of series [6]: Half life in renal homogenate. Format: ADME, tissue-based. A digest of the protocol: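 Peptides at 0.4 mg/mL final were incubated in rat renal homogenate at 37 °C for up to 4 h. Samples were taken at several time points. The fraction of intact peptide was measured by HPLC from the loss of major-peak area.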

Chain of Somatostatin receptor type 5 (P35346 whole entry): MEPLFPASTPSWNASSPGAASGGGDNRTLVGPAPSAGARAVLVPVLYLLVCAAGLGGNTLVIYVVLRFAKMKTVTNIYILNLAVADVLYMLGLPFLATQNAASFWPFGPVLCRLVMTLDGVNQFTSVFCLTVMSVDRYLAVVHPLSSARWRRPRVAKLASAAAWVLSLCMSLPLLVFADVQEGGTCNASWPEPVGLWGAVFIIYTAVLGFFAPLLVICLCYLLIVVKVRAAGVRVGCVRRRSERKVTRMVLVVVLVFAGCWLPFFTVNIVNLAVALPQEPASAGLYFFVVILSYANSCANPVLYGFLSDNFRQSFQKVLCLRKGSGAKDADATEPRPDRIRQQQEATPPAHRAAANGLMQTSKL
Chain of Somatostatin receptor type 1 (P30872 whole entry): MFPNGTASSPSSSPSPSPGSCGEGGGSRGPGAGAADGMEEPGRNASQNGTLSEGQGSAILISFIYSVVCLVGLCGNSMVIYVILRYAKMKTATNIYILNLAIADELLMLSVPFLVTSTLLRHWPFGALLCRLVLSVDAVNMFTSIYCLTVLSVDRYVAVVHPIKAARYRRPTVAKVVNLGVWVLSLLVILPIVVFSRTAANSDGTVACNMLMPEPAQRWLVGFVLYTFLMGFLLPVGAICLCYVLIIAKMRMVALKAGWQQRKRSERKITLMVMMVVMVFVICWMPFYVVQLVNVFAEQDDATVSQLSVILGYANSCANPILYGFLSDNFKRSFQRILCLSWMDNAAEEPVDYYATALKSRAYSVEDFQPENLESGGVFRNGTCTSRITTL
Chain of Somatostatin receptor type 3 (P32745 whole entry): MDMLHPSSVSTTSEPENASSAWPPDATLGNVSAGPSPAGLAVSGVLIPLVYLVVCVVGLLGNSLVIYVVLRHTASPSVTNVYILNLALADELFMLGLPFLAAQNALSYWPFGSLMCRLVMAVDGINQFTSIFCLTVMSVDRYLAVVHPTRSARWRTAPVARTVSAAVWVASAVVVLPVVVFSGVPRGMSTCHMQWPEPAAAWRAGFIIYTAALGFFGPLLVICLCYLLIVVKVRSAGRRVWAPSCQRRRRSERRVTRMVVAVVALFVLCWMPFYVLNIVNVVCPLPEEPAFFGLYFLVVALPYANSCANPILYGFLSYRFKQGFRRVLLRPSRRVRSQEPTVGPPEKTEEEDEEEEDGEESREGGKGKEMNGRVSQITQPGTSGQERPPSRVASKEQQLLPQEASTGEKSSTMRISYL
Chain of Somatostatin receptor type 4 (P31391 whole entry): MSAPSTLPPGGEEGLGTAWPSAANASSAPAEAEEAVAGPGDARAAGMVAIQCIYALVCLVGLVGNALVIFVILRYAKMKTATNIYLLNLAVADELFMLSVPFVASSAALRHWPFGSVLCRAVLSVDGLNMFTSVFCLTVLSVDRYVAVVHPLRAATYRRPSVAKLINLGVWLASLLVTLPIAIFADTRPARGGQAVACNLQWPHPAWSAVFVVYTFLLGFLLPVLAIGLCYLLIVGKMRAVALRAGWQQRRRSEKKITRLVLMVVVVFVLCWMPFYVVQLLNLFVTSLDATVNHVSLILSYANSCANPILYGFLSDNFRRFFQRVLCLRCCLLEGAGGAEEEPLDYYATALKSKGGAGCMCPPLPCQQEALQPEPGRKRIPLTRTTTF

What is called IC50 is the concentration that inhibits the measured activity by half. Higher therefore signals lower potency. In the case of `C[C@@H](O)[C@@H]1NC(=O)[C@@H](CCCCN)NC(=O)[C@@H](Cc2c[nH]c3ccccc23)NC(=O)[C@@H](Cc2c[nH]c3ccccc23)NC(=O)[C@H](Cc2ccccc2)NC(=O)C(NC(=O)[C@@H](N)Cc2ccccc2)CSSCCN(CC(N)=O)C(=O)[C@@H](Cc2ccccc2)NC1=O` (stereo not given in full), the IC50 in series [1] (cho-k1) is 4.5 nM; in series [2] (cho-k1), 12.8 nM; in series [3] (cho-k1), 35.9 nM; in series [4] (cho-k1) it was above 100 nM; in series [5] (cho-k1), above 1000 nM.
Take `C[C@@H](O)[C@@H]1NC(=O)[C@@H](CCCCN)NC(=O)[C@@H](Cc2c[nH]c3ccccc23)NC(=O)[C@@H](Cc2c[nH]c3ccccc23)NC(=O)[C@H](Cc2ccccc2)NC(=O)CN(C(=O)[C@@H](N)Cc2ccccc2)CCSSCCN(CC(N)=O)C(=O)[C@@H](Cc2ccccc2)NC1=O`: the IC50 was 18.2 nM in series [1] (cho-k1); 2.5 nM in series [2] (cho-k1); above 100 nM in series [3] (cho-k1); above 100 nM in series [4] (cho-k1); above 1000 nM in series [5] (cho-k1).
For `C[C@@H](O)[C@@H]1NC(=O)[C@H](CCCCN)NC(=O)[C@@H](Cc2c[nH]c3ccccc23)NC(=O)[C@H](Cc2c[nH]c3ccccc23)NC(=O)[C@H](Cc2ccccc2)NC(=O)CCCNC(=O)CCCN(CC(N)=O)C(=O)[C@H](Cc2ccccc2)NC1=O`, the IC50 is 1 nM in series [1]; 3 nM in series [2]; 7 nM in series [3]; above 100 nM in series [4]; above 1000 nM in series [5].
As to `C[C@@H](O)[C@@H]1NC(=O)[C@H](CCCCN)NC(=O)[C@@H](Cc2c[nH]c3ccccc23)NC(=O)[C@H](Cc2c[nH]c3ccccc23)NC(=O)[C@H](Cc2ccccc2)NC(=O)CCSSCCN(CC(N)=O)C(=O)[C@H](Cc2ccccc2)NC1=O`, the IC50 in series [1] is 2.8 nM; in series [2] it was 1.3 nM; in series [3], above 100 nM; in series [4] it was above 100 nM; in series [5] it was above 1000 nM.
Take `C[C@@H](O)[C@@H]1NC(=O)[C@H](CCCCN)NC(=O)[C@@H](Cc2c[nH]c3ccccc23)NC(=O)[C@H](Cc2c[nH]c3ccccc23)NC(=O)[C@H](Cc2ccccc2)NC(=O)CSSCCN(CC(N)=O)C(=O)[C@H](Cc2ccccc2)NC1=O`: the IC50 in series [2] was 28.7 nM; in series [3], above 100 nM; in series [4], 15.6 nM; in series [5], above 1000 nM.
On to `C[C@@H](O)[C@@H]1NC(=O)[C@H](CCCCN)NC(=O)[C@@H](Cc2c[nH]c3ccccc23)NC(=O)[C@H](Cc2c[nH]c3ccccc23)NC(=O)[C@H](Cc2ccccc2)NC(=O)CNCCSSCCN(CC(N)=O)C(=O)[C@H](Cc2ccccc2)NC1=O`, for which the IC50 in series [1] is 7.8 nM; in series [2], 4.1 nM; in series [3], 49.5 nM; in series [4], above 100 nM; in series [5], above 1000 nM.
The half-life is the time in which the quantity being followed falls by half. The low end stands for fast loss, the high end for slow loss. Consider `C[C@@H](O)[C@@H]1NC(=O)[C@H](CCCCN)NC(=O)[C@@H](Cc2c[nH]c3ccccc23)NC(=O)[C@H](Cc2c[nH]c3ccccc23)NC(=O)[C@H](Cc2ccccc2)NC(=O)[C@@H](N)CSSCCN(CC(N)=O)C(=O)[C@H](Cc2ccccc2)NC1=O` (H-CFW[dW]KTF[N(2-mercaptoethyl)Gly]-NH2; disulfide 1-8), for which the IC50 in series [1] is 1.2 nM; in series [2], 5.2 nM; in series [3], 41.1 nM; in series [4], 40.7 nM; in series [5], above 1000 nM. In series [6], this molecule had a half-life of 3 h.
